Data as given in ChEMBL document CHEMBL5649170, “Sustained microglial depletion with CSF1R inhibitor impairs parenchymal plaque development in an Alzheimer's disease model” (Nat Commun, 2019).
Active and inactive are the calls of the source. No cut-off for these calls is given here.

Assays:
Mus musculus [1] = assay: Antialzheimer activity in mouse harboring CX3CR1-GFP+/- assessed as microglial elimination in brain at 600 ppm administered as chow for 7 days relative to control; assay type: functional; details: route po, time 7 day
Mus musculus [2] = assay: Antialzheimer activity in 5XFAD mouse assessed as number of Iba1 positive cells per FOV in […] cortex at 1200 ppm administered as rodent chow starting from 1.5 months to 4 months followed by compound removal and measured after 1 months by immunolabelling based confocal microscopic analysis (reference value: 210 to 529); assay type: functional; details: route po, time 2.5 months, 1825 h
Summary of the method: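 For the repopulation paradigm, 5xFAD mice ate 1200 ppm PLX5622 chow from 1.5 to 4 months of age. Inhibitor chow was then withdrawn, and brains were examined one month later. Sections were stained with Thio-S and immunolabeled for IBA1, then analysed by confocal microscopy in cortical regions.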

[3] = molecular target: Mitogen-activated protein kinase 13 (Homo sapiens, UniProt O15264); assay: Inhibition of MAPK13 (unknown origin)
Mus musculus [4] = assay: Antialzheimer activity in 5XFAD mouse assessed as average plaque volume in retro spinal cortex at 1200 ppm administered as rodent chow starting from 1.5 months and measured after 7 months by Thio-S staining based confocal microscopic analysis (reference value: 1174.18 to 2460.96 microm3); assay type: functional; details: route po, time 5.5 months, 4015 h
[5] = Volume of distribution at steady state in mouse at 1.92 mg/kg, iv administered as single dose; assay type: ADME, organism-based; details: in vivo, read-out: Vdss
[6] = Toxicity in wildtype mouse assessed as number of open arm entries at 1200 ppm administered as rodent chow for 10 to 24 weeks by Elevated plus maze test (reference value: 7 to 29); details: in vivo, po, time 10-24 weeks
[7] = molecular target: Protein-tyrosine kinase 2-beta (Homo sapiens, UniProt Q14289); assay: Inhibition of PTK2B (unknown origin)
[8] = Effect on Cst7 gene expression in wild type mouse thalamus at 1200 ppm administered as rodent chow starting from 1.5 months and measured after 7 months by RNA-Seq analysis (reference value: 0 to 1.803 RPKM); assay type: functional; details: route po, time 5.5 months, 4015 h
[9] = Clearance in male rat at 1.13 mg/kg, iv administered as single dose; assay type: ADME, organism-based; details: in vivo
Mus musculus [10] = assay: Antialzheimer activity in 5XFAD mouse assessed as A11 protein intensity at 1200 ppm administered as rodent chow starting from 1.5 months and measured after 7 months by immunoblot analysis (reference value: 54.431 to 142.272 a.u.); assay type: functional; details: route po, time 5.5 months, 4015 h
[11] = molecular target: Macrophage-stimulating protein receptor (Homo sapiens, UniProt Q04912); assay: Inhibition of MST1R (unknown origin)
[12] = Effect on Kcnq3 gene expression in wildtype mouse hippocampus assessed as percent change in Reads Per kilo base per Million mapped reads at 1200 ppm administered as rodent chow starting from 1.5 months and measured after 7 months by RNA-Seq analysis (reference value: 77.761 to 119.973 %); assay type: functional; details: route po, time 5.5 months, 4015 h
[13] = Effect on Cx3cr1 gene expression in wild type mouse thalamus at 1200 ppm administered as rodent chow starting from 1.5 months and measured after 7 months by RNA-Seq analysis (reference value: 10.263 to 12.137 RPKM); assay type: functional; details: route po, time 5.5 months, 4015 h
[14] = molecular target: Phosphorylase b kinase gamma catalytic chain, skeletal muscle/heart isoform (Homo sapiens, UniProt Q16816); assay: Inhibition of PHKG1 (unknown origin)
[15] = molecular target: T1, Macrophage colony-stimulating factor 1 receptor (Mus musculus) (UniProt P09581); assay: In vivo inhibition of CSF1R in wildtype mouse assessed as iron reactivity by measuring hemosiderin intensity of prussian blue staining in thalamus at 1200 ppm administered as rodent chow starting from 1.5 months and measured after 7 months by confocal microscopic analysis (reference value: 0.068 to 2.717 a.u.); assay type: functional; details: route po, time 5.5 months
T1 sequence (whole entry): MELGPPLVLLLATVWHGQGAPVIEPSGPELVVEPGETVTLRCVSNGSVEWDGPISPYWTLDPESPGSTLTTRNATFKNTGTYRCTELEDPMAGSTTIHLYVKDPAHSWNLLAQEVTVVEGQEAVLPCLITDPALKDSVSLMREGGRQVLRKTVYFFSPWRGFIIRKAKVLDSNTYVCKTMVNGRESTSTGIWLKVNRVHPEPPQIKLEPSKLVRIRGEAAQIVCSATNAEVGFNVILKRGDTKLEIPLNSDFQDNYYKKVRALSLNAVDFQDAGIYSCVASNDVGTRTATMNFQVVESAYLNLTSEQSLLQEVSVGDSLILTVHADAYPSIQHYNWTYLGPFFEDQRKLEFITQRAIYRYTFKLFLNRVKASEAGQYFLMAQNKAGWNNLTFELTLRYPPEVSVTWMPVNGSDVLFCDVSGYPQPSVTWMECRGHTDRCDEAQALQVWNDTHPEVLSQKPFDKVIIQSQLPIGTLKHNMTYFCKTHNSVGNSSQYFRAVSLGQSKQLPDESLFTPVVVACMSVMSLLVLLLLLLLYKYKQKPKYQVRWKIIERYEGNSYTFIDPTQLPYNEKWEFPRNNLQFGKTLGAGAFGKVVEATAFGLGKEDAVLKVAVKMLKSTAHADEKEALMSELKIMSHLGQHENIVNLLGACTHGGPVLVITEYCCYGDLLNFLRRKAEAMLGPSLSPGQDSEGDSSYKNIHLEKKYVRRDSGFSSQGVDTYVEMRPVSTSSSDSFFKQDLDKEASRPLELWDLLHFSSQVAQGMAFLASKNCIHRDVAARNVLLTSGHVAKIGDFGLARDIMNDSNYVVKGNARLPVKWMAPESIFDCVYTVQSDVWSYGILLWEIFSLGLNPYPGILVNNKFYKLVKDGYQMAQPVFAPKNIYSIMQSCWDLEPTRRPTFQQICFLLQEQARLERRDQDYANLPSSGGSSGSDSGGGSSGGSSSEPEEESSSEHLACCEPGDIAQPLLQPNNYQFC
Summary of the method: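 Wild-type or 5xFAD mice fed PLX5622 (1200 ppm) in AIN-76A chow from 1.5 months of age, examined in 4- and 7-month-old cohorts. Brain sections stained with a Prussian blue kit per kit instructions to detect iron deposits (microbleeds).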

[16] = Effect on Pcdhac1 gene expression in wildtype mouse hippocampus assessed as percent change in Reads Per kilo base per Million mapped reads at 1200 ppm administered as rodent chow starting from 1.5 months and measured after 7 months by RNA-Seq analysis (reference value: 88.246 to 122.665 %); assay type: functional; details: route po, time 5.5 months, 4015 h
Mus musculus [17] = assay: Prevention of Itgam gene upregulation in 5XFAD mouse hippocampus at 1200 ppm administered as rodent chow starting from 1.5 months and measured after 7 months by Nanostring analysis; assay type: functional, tissue-based; details: route po, time 5.5 months
[18] = Effect on Spi1 gene expression in wild type mouse thalamus at 1200 ppm administered as rodent chow starting from 1.5 months and measured after 7 months by RNA-Seq analysis (reference value: 1.161 to 2.277 RPKM); assay type: functional; details: route po, time 5.5 months, 4015 h
[19] = AUC (0 to infinity) in male rat at 45 mg/kg, po administered as single dose via gavage; assay type: ADME, organism-based; details: in vivo
[20] = molecular target: Ribosomal protein S6 kinase alpha-5 (Homo sapiens, UniProt O75582); assay: Inhibition of RPS6KA5 (unknown origin)
Mus musculus [21] = assay: Effect on APP processing pathway in 5XFAD mouse assessed as C83 protein signal intensity in cortex at 1200 ppm administered as rodent starting from 1.5 months and measured after 7 months (reference value: 37.776 to 172.037 %); assay type: functional; details: route po, time 5.5 months, 4015 h

Phosphorylase b kinase gamma catalytic chain, skeletal muscle/heart isoform, sequence (Q16816 whole entry, canonical isoform): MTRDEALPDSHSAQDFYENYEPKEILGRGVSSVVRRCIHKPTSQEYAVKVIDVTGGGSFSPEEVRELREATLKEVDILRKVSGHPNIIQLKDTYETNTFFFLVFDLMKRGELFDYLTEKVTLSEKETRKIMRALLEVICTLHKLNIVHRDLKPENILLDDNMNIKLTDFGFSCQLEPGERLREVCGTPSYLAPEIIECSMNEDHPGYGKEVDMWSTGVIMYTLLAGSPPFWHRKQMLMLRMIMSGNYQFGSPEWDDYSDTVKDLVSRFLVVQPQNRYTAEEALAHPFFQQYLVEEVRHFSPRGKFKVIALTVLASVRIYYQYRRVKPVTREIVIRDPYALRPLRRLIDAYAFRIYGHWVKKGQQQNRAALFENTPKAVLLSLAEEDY
Mitogen-activated protein kinase 13, sequence (O15264 whole entry): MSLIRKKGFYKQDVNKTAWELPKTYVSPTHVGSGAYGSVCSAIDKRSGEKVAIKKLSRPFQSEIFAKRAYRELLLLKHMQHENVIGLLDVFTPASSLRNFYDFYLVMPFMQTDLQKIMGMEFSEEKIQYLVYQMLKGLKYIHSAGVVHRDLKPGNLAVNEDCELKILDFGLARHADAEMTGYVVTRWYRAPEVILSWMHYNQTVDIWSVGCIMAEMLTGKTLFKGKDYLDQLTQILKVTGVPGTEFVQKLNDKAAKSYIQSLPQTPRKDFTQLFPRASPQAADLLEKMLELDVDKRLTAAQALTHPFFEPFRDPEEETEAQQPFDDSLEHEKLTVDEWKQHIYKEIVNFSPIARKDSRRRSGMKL
Ribosomal protein S6 kinase alpha-5, sequence (O75582 whole entry): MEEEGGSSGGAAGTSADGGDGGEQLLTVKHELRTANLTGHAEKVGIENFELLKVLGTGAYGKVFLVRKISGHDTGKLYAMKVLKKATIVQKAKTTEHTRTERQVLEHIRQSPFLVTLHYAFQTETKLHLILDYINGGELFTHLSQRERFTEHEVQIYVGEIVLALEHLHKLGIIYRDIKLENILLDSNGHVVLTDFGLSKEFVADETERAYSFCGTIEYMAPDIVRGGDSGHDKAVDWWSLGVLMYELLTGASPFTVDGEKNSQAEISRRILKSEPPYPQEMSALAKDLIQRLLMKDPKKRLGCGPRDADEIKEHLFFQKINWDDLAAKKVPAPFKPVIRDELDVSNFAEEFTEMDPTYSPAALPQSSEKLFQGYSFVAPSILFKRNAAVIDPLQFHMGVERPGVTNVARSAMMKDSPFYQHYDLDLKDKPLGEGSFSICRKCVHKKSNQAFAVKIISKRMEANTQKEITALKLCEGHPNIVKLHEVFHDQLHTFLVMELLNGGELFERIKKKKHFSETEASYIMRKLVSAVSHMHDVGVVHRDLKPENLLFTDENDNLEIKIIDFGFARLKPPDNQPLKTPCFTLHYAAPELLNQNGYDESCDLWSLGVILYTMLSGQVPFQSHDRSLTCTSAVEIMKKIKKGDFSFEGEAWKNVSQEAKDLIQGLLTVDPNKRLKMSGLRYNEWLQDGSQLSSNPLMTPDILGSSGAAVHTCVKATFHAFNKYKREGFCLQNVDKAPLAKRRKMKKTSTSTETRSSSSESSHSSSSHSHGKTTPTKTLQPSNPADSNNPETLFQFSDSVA
Protein-tyrosine kinase 2-beta, sequence (Q14289 whole entry): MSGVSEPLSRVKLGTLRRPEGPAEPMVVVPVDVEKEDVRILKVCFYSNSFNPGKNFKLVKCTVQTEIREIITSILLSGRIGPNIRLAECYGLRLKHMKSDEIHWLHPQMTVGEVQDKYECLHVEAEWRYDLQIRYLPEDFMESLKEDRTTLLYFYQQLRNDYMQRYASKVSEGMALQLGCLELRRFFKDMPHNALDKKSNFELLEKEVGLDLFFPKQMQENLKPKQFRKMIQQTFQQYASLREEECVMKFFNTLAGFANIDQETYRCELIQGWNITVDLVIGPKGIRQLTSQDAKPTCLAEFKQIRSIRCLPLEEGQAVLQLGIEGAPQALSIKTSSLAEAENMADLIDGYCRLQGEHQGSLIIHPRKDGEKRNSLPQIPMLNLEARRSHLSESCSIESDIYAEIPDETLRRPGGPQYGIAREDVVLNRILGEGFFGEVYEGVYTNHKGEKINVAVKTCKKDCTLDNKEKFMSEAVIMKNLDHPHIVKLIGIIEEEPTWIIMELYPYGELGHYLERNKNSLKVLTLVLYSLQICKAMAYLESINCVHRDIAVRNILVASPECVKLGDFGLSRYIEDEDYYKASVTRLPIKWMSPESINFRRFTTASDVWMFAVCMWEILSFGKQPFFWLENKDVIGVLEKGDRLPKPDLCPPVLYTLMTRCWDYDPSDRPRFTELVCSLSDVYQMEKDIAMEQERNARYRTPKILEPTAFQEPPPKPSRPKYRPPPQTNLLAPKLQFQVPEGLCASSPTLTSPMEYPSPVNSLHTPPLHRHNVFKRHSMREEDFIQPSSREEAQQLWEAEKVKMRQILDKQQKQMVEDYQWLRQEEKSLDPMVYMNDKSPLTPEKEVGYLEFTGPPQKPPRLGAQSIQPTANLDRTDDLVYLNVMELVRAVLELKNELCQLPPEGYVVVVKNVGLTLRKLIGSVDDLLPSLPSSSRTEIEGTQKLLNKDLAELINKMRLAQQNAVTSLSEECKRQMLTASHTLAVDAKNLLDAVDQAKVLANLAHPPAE
Macrophage-stimulating protein receptor, sequence (Q04912 25-304 limits assumed): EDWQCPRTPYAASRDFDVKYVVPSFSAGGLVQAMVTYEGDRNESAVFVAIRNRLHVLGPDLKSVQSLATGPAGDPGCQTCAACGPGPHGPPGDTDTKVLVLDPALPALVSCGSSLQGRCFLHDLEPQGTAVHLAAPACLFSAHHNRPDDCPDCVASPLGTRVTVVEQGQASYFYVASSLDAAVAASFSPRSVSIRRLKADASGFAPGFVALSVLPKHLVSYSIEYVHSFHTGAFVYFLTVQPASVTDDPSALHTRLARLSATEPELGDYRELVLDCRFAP
Macrophage-stimulating protein receptor, sequence (Q04912 310-1400 limits assumed): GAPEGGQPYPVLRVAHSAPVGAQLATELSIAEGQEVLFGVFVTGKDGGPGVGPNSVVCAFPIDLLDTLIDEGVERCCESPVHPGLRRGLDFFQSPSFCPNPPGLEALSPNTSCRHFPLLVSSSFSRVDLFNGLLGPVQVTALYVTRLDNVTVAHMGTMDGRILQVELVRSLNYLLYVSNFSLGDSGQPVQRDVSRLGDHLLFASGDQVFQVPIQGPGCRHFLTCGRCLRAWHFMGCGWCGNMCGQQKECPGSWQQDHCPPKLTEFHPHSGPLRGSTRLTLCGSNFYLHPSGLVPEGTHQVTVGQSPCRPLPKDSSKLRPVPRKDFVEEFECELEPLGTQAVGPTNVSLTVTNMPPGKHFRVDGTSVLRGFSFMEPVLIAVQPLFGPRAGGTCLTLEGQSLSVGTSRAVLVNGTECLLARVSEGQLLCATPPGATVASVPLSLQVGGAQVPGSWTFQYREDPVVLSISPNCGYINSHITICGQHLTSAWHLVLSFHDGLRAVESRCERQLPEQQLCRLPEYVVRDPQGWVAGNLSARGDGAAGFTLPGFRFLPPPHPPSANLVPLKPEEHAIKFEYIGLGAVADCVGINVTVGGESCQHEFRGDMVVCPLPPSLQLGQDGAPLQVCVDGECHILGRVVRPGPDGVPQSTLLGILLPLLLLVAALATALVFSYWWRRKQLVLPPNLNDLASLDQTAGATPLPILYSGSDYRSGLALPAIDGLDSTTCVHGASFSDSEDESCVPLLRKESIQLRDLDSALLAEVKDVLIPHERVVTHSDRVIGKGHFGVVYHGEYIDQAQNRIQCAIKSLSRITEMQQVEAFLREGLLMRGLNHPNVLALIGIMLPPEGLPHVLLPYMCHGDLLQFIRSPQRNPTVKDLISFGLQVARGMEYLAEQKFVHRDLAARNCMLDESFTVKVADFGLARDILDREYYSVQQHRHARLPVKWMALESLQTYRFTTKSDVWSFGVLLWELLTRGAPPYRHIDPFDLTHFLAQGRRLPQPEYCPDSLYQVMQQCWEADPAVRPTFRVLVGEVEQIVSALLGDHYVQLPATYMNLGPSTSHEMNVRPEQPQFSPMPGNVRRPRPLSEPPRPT

Compound: FC(F)(F)c1ccc(CNc2ccc(Cc3c[nH]c4ncc(Cl)cc34)cn2)cn1 [PEXIDARTINIB]
- Activity (Mus musculus [1]): >99%

Compound: COc1ncc(F)cc1CNc1ccc(Cc2c[nH]c3ncc(C)cc23)c(F)n1 [PLX-5622]
- Activity (Mus musculus [2]): 66
- IC50 [3]: > 1000 nM
- Activity (Mus musculus [4]): 622.98 um3
- Vd [5]: 0.34 L/kg
- Activity [6]: 6
- IC50 [7]: > 1000 nM
- Activity [8]: 0 RPKM
- clearance [9]: 7.7 mL/min/kg
- Flu intensity (Mus musculus [10]): 21.124 a.u.
- IC50 [11]: > 1000 nM
- Activity [12]: 52.407%
- Activity [13]: 0.026 RPKM
- IC50 [14]: > 1000 nM
- Flu intensity [15]: 0.086 a.u.
- Activity [16]: 63.951%
- Activity (Mus musculus [17]): Active
- Activity [18]: 0 RPKM
- AUC(0-inf) [19]: 99600 ng·h/mL
- IC50 [20]: > 1000 nM
- Activity (Mus musculus [21]): 70.442%
